ChEMBL document CHEMBL1127847, “Cyclic GMP phosphodiesterase inhibitors. 2. Requirement of 6-substitution of quinazoline derivatives for potent and selective inhibitory activity” (J Med Chem, 1994)
pEC50, pIC50: −log10 of the molar value.

Tests used:
[1] = target: T1, Phosphodiesterase 3A (Sus scrofa, UniProt Q9XSW7); test: Inhibition of cGMP-inhibited PDE 3 from porcine aorta
T1 sequence (Q9XSW7 whole entry): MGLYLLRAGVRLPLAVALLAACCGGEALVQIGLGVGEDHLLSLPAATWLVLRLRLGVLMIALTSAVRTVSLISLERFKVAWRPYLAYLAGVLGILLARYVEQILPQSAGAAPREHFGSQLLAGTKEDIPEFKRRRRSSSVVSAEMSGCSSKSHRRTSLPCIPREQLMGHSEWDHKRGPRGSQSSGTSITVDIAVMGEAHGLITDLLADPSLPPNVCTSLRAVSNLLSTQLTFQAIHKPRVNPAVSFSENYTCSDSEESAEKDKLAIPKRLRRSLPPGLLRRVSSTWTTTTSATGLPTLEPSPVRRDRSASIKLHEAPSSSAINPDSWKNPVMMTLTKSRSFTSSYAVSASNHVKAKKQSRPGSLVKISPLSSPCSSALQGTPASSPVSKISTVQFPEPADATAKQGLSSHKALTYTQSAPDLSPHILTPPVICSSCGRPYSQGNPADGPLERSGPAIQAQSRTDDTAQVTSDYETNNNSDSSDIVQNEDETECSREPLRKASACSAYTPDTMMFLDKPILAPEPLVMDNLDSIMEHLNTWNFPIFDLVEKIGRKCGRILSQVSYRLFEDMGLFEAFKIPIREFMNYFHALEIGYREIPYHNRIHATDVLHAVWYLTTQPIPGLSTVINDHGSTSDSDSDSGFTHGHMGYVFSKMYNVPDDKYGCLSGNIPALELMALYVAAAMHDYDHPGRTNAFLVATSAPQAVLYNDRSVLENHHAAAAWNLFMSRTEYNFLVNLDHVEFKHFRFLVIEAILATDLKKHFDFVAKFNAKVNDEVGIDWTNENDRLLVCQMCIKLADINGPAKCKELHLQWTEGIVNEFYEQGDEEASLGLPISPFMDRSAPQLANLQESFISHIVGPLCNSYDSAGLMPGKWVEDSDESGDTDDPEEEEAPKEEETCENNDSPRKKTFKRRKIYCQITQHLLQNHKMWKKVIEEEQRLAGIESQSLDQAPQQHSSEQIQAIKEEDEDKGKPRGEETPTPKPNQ
Method in brief: (§1)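 Porcine aorta PDE isozyme, two-step radioisotopic assay with 1 µM [3H]substrate: cGMP for type I, cAMP for types II, III and IV. Compounds dissolved in DMSO, diluted in assay buffer over 10^-8 to 10^-4 M, final DMSO under 0.4% (v/v). IC50 taken from the log concentration-inhibition plot (at least three points), mean ± SEM of at least three experiments.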

[2] = species: Sus scrofa; test: Relaxant effect on PGF2-alpha precontracted porcine coronary arteries; format: functional, organism-based
Method in brief: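 Porcine coronary strips held at 1 g resting tension. Endothelium confirmed by 7 × 10^-9 M bradykinin relaxation after 50 mM KCl. Contraction with PGF2α (final 10^-5 M); at plateau, cumulative concentration-relaxation curves built. Relaxation expressed as % of PGF2α contraction. EC50 from the log cumulative plot, mean ± SEM (n given).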

[3] = target: T2, Phosphodiesterase 4A (Sus scrofa, UniProt O77823); test: Inhibition of cAMP specific-PDE 4 from porcine aorta; method in brief: as §1
T2 sequence (O77823 whole entry): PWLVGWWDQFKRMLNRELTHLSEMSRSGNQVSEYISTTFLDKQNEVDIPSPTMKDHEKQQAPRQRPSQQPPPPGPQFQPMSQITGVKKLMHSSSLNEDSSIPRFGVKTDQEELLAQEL

[4] = target: Phosphodiesterase 1 (Homo sapiens, UniProt P54750+Q01064+Q14123); test: Inhibition of Ca++ calmodulin dependent-PDE 1 from porcine aorta; format: protein assay, Sus scrofa; conditions: target entry is the homologue from another species; method in brief: as §1
[5] = target: cGMP-dependent 3',5'-cyclic phosphodiesterase (Homo sapiens, UniProt O00408); test: Inhibition of cGMP stimulated-PDE 2 from porcine aorta; set-up: species or system Sus scrofa; conditions: target entry is the homologue from another species; method in brief: as §1
Chain of cGMP-dependent 3',5'-cyclic phosphodiesterase (O00408 whole entry): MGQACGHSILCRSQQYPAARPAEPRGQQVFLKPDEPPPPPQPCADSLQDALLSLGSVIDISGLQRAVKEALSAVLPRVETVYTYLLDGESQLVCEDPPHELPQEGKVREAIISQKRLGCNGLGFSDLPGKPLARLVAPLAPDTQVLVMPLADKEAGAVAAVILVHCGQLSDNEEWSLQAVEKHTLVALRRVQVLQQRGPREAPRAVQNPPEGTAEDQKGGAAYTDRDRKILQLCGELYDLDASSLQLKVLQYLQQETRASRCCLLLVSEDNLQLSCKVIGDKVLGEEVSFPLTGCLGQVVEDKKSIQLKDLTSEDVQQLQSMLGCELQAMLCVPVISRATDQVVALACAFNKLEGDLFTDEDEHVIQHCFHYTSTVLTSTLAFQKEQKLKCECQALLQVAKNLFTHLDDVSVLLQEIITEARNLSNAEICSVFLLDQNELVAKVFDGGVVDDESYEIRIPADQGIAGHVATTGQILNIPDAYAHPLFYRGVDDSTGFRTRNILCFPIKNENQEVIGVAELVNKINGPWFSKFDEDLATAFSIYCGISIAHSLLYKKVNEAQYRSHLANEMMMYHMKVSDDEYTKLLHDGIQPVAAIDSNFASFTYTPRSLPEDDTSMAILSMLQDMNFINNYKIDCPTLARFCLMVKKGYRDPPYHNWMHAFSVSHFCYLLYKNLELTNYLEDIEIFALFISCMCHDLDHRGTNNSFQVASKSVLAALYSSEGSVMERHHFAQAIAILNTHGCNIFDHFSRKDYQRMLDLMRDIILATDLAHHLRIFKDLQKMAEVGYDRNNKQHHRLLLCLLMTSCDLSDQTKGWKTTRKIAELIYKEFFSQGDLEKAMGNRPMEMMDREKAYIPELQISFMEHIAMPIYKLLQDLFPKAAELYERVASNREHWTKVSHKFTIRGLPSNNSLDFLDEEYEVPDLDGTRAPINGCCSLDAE

pIC50 [1]	pEC50 [2]	pIC50 [3]	IC50 [4] [µM]	pIC50 [5]	Compound
< 4.00	5.81	< 4.00	> 100	< 4.00	Cc1ccc2ncnc(NCc3ccc4c(c3)OCO4)c2c1
< 4.00	6.92	< 4.00	> 100	< 4.00	CSc1ccc2ncnc(NCc3ccc4c(c3)OCO4)c2c1
< 4.00	6.52	< 4.00	> 100	< 4.00	N#Cc1ccc2ncnc(NCc3ccc4c(c3)OCO4)c2c1
	5.67				COc1cc2c(NCc3ccc4c(c3)OCO4)ncnc2c(OC)c1OC
	5.92	< 4.00	> 100	< 4.00	COc1ccc2ncnc(NCc3ccc4c(c3)OCO4)c2c1
< 4.00	6.72	< 4.00	> 100	< 4.00	Clc1ccc2ncnc(NCc3ccc4c(c3)OCO4)c2c1
